Type in all cases: functional
For assay [1], the system named is Candida albicans. As to the kind of experiment: Antifungal activity against Candida albicans up to 24 hrs. An outline of the steps: (§1)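 MFC in tubes of standardized spore suspension (10⁴ CFU/mL) of clinical isolates, each dosed with compound at increasing concentrations starting from the MIC. Controls: solvent at its highest level, and fluconazole. CFU counted and viability checked at intervals over 0–24 h. MFC is the lowest concentration killing about 99% of viable CFU.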

Assay [2] has as its system Candida albicans. As to the kind of experiment: Antifungal activity against Candida albicans by agar diffusion technique. An outline of the steps:
(§2)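 Clinical isolates (A. flavus mold; C. albicans yeast), spore suspension standardized at 10⁴ CFU/mL. DMSO stocks diluted to a concentration series. Approximate MIC by agar diffusion (well technique), taken as the concentration giving minimal inhibition around the well.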

Assay [3] relates to Aspergillus flavus. As to the kind of experiment: Antifungal activity against Aspergillus flavus up to 24 hrs. Summed up:
as §1

Assay [4] relates to Aspergillus flavus. Description: Antifungal activity against Aspergillus flavus by agar diffusion technique. An outline of the steps:
as §2
For orientation: In agar diffusion tests the substance spreads into inoculated agar from a disc or well.

Assay [5] relates to Candida albicans. As to the kind of experiment: Antifungal activity against Candida albicans at 500 ppm. The following applies: for zone of inhibition at 500 ppm: read-out: DIZ. An outline of the steps:
(§3)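 Agar well diffusion against clinical isolates (A. flavus mold; C. albicans yeast); standardized spore suspension 10⁴ CFU/mL. Compounds dissolved in DMSO as a parent stock, diluted to test levels (100, 300, 500, 1000 ppm).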

For assay [6], the system named is Candida albicans. Description: Antifungal activity against Candida albicans at 1000 ppm. The following applies: read-out: DIZ. An outline of the steps: as §3
Assay [7] deals with Candida albicans. Description: Antifungal activity against Candida albicans at 300 ppm. The following applies: for zone of inhibition at 300 ppm: read-out: DIZ. An outline of the steps: as §3
Assay [8] deals with Candida albicans. As to the kind of experiment: Antifungal activity against Candida albicans at 100 ppm. Summed up: as §3
The subject of assay [9] is Aspergillus flavus. Description: Antifungal activity against Aspergillus flavus at 500 ppm. Summed up:
as §3

Assay [10] relates to Aspergillus flavus. As to the kind of experiment: Antifungal activity against Aspergillus flavus at 1000 ppm. The following applies: for zone of inhibition at 1000 ppm: read-out: DIZ. An outline of the steps:
as §3

Assay [11] has as its system Aspergillus flavus. Description: Antifungal activity against Aspergillus flavus at 100 ppm. An outline of the steps:
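Clinical isolate of A. flavus (mold) tested by agar diffusion, well technique, using a standardized spore suspension of 10⁴ CFU/mL. Compounds were dissolved in dimethylsulphoxide and diluted from a parent stock.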

Assay [12] concerns Aspergillus flavus. Description: Antifungal activity against Aspergillus flavus at 300 ppm. Summed up: as §3

SMILES strings stand for the structures. Values after ≈ are worked out from the molar mass of the structure shown. Active and inactive are the calls of the source.

Experimental findings from ChEMBL document CHEMBL2390931, “Synthesis and antifungal activity of some s-mercaptotriazolobenzothiazolyl amino acid derivatives” (2013) are described below.

As a reminder, the MIC is the smallest concentration in the dilution series that meets the test's criterion for growth inhibition.

`COC(=O)[C@H](Cc1ccc(O)cc1)NC(=O)CSc1nnc2sc3ccccc3n12`: the MFC entry in the assay with Candida albicans [1] and in the assay on Aspergillus flavus [3] was “inactive” each time. Further, the MIC in the assay with Candida albicans [2] is 100 µg/mL (≈ 226 µM); in the assay on Aspergillus flavus [4], 1000 µg/mL (≈ 2260 µM). Besides, the zone of inhibition at 500 ppm with Candida albicans [5] was > 16 mm. Moreover, the zone of inhibition at 1000 ppm with Candida albicans [6] was > 16 mm; with Aspergillus flavus [10], < 10 mm. In addition, in the assay with Candida albicans [7], the zone of inhibition at 300 ppm was < 10 mm. For the same compound, the zone of inhibition at 100 ppm in the assay with Candida albicans [8] (read-out: DIZ) is < 10 mm. For the same compound, the “diameter of the inhibition zone (DIZ)” value with Aspergillus flavus [9], in the assay on Aspergillus flavus [11] and in the assay with Aspergillus flavus [12] was “inactive” each time.
Take `COC(=O)[C@H](CCSC)NC(=O)CCn1nc2sc3ccccc3n2c1=S`: the MFC result in the assay on Candida albicans [1] and in the assay on Aspergillus flavus [3] was “inactive” each time. Also, the figures for the MIC against Candida albicans [2] and in the assay with Aspergillus flavus [4] were 500 µg/mL (≈ 1180 µM) and 1000 µg/mL (≈ 2360 µM), respectively. The zone of inhibition at 500 ppm with Candida albicans [5] was < 10 mm. Moreover, the zone of inhibition at 1000 ppm in the assay on Candida albicans [6] was 10 mm; in the assay with Aspergillus flavus [10] it was < 10 mm. In addition, the “diameter of the inhibition zone (DIZ)” value in the assay on Candida albicans [7], in the assay with Candida albicans [8], in the assay with Aspergillus flavus [9], with Aspergillus flavus [11] and in the assay on Aspergillus flavus [12] was “inactive” throughout.
For the compound `COC(=O)CCn1nc2sc3ccccc3n2c1=S`, the MFC entry in the assay with Candida albicans [1] and with Aspergillus flavus [3] was “inactive” each time. Moreover, the figures for the MIC with Candida albicans [2] and with Aspergillus flavus [4] were 300 µg/mL (≈ 1020 µM) and 1000 µg/mL (≈ 3410 µM), respectively. Besides, the zone of inhibition at 500 ppm in the assay with Candida albicans [5] was < 10 mm. Besides, the figures for the zone of inhibition at 1000 ppm in the assay on Candida albicans [6] and with Aspergillus flavus [10] were > 16 mm and < 10 mm, respectively. The zone of inhibition at 300 ppm in the assay with Candida albicans [7] was < 10 mm. In addition, the “diameter of the inhibition zone (DIZ)” value in the assay with Candida albicans [8], in the assay with Aspergillus flavus [9], in the assay with Aspergillus flavus [11] and in the assay on Aspergillus flavus [12] was “inactive” in each case.
Turning to `NNC(=O)CCn1nc2sc3ccccc3n2c1=S`, the MFC entry in the assay with Candida albicans [1] and in the assay with Aspergillus flavus [3] was “inactive” in each case. Besides, inhibition of growth in the assay with Candida albicans [2] (MIC) required 1000 µg/mL (≈ 3410 µM). In addition, the MIC result with Aspergillus flavus [4] is “inactive”. In addition, the “diameter of the inhibition zone (DIZ)” value in the assay on Candida albicans [5], with Candida albicans [7], with Candida albicans [8], with Aspergillus flavus [9], in the assay with Aspergillus flavus [10] and in the assay on Aspergillus flavus [11] was “inactive” in each case. Besides, in the assay with Aspergillus flavus [12], the “diameter of the inhibition zone (DIZ)” value was “inactive”. In the assay on Candida albicans [6], the zone of inhibition at 1000 ppm is < 10 mm.
As to `COC(=O)[C@H](CCSC)NC(=O)CSc1nnc2sc3ccccc3n12`, the MFC result with Candida albicans [1] and in the assay on Aspergillus flavus [3] was “inactive” each time. Moreover, it took 1000 µg/mL (≈ 2440 µM) to inhibit growth against Candida albicans [2] (MIC). In addition, the MIC entry in the assay on Aspergillus flavus [4] is “inactive”. In addition, the “diameter of the inhibition zone (DIZ)” value in the assay with Candida albicans [5], in the assay on Candida albicans [7], in the assay with Candida albicans [8], with Aspergillus flavus [9], in the assay on Aspergillus flavus [10] and in the assay on Aspergillus flavus [11] was “inactive” throughout. For the same compound, the “diameter of the inhibition zone (DIZ)” value in the assay with Aspergillus flavus [12] is “inactive”. Further, in the assay with Candida albicans [6], the zone of inhibition at 1000 ppm was < 10 mm.
`CCOC(=O)CSc1nnc2sc3ccccc3n12`: the MFC entry with Candida albicans [1] and in the assay with Aspergillus flavus [3] was “inactive” in each case. Moreover, inhibition of growth in the assay on Candida albicans [2] (MIC) required 500 µg/mL (≈ 1700 µM). The MIC result in the assay with Aspergillus flavus [4] was “inactive”. For the same compound, in the assay with Candida albicans [5], the zone of inhibition at 500 ppm is < 10 mm. Further, the zone of inhibition at 1000 ppm with Candida albicans [6] was 10 mm. The “diameter of the inhibition zone (DIZ)” value in the assay on Candida albicans [7], in the assay with Candida albicans [8], with Aspergillus flavus [9], with Aspergillus flavus [10], in the assay on Aspergillus flavus [11] and in the assay on Aspergillus flavus [12] was “inactive” in each case.
In the case of `COC(=O)[C@H](CC(C)C)NC(=O)CSc1nnc2sc3ccccc3n12`, the MFC result in the assay on Candida albicans [1] and in the assay with Aspergillus flavus [3] was “inactive” throughout. In the assay on Candida albicans [2], the lowest concentration to inhibit growth (MIC) was 500 µg/mL (≈ 1270 µM). Besides, in the assay with Aspergillus flavus [4], the MIC result was “inactive”. Further, the zone of inhibition at 500 ppm with Candida albicans [5] was < 10 mm. Besides, in the assay on Candida albicans [6], the zone of inhibition at 1000 ppm came to 10 mm. The “diameter of the inhibition zone (DIZ)” value in the assay with Candida albicans [7], in the assay with Candida albicans [8], in the assay on Aspergillus flavus [9], in the assay with Aspergillus flavus [10], in the assay on Aspergillus flavus [11] and in the assay on Aspergillus flavus [12] was “inactive” in each case.
